The values that follow come from ChEMBL document CHEMBL4732112, “Synthesis and in vitro evaluation of novel spiroketopyrazoles as acetyl-CoA carboxylase inhibitors and potential antitumor agents” (Eur J Med Chem, 2021).

The structures appear in SMILES notation. Active and inactive are the calls of the source. The calls are words filed in the database; no cut-off is given here.

In general, inhibition refers to the relative decrease from the control value, in per cent. In general, IC50 refers to the midpoint of a concentration-inhibition curve.

The target of experiment [1] is T1, Acetyl-CoA carboxylase 1 (Homo sapiens, UniProt Q13085). Briefly: Inhibition of ACC1 in human HepG2 cells assessed as reduction in intracellular malonyl-CoA level at 10 uM measured after 48 hrs by ELISA relative to control. The experiment is classed as cell-based. The procedure, abridged:
(§1)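 HepG2 cells plated and exposed to the compound at several concentrations for 48 h. Cells washed with PBS, lysed in 1% Triton X-100 and spun 12000 rpm, 4 °C, 15 min. Malonyl-CoA measured by ELISA kit and triglyceride by GPO-POP kit, each normalised to BCA protein. Reported relative to control, mean ± SD, n=3.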
For orientation: In an ELISA, binding on a coated surface is turned into a signal by an enzyme label.

In experiment [2] the test system is HepG2. Briefly: Induction of apoptosis in human HepG2 cells assessed as early apoptotic cells at 1 uM measured after 48 hrs by Annexin V-FITC/propidium iodide staining based flow cytometry (reference value: 4.03%). Type of experiment: functional. The procedure, abridged: (§2)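 HepG2 cells incubated with the stated concentrations for 48 h, harvested, and stained with Annexin V-FITC and propidium iodide protected from light. Viable, early apoptotic, late apoptotic and necrotic fractions quantified by flow cytometry. Mean ± SD, n=3.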
A general note: A flow cytometer gives signals particle by particle.

For another experiment, the system named is A549. Briefly: Antiproliferative activity against human A549 cells assessed as cell growth inhibition after 72 hrs by MTT assay. The experiment is classed as functional, cell-based. The conditions noted are these: A549, 72 h. The procedure, abridged:
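HepG2, A549 or MDA-MB-231 cells grown in DMEM with 10% FBS and penicillin/streptomycin at 37 °C, 5% CO2. Seeded at 3×10^3 per well, left 24 h, then exposed to a range of concentrations for 72 h. MTT added for 4 h, formazan dissolved in DMSO, absorbance read at 550 nm. Mean ± SD, n=3.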
In general terms: Tetrazolium assays rely on reduction of a dye to a coloured formazan, in cell work by metabolically active cells.

In experiment [3] the target is T1, Acetyl-CoA carboxylase 1. Briefly: Inhibition of ACC1 in human HepG2 cells assessed as reduction in intracellular triglyceride level measured after 48 hrs by GPO-PAP method. The conditions noted are these: dose 1-10 µM. The experiment is classed as cell-based. The procedure, abridged:
as §1

Experiment [4] relates to HepG2. Briefly: Cell cycle arrest in human HepG2 cells assessed as accumulation at G0/G1 phase at 1 uM measured after 48 hrs by propidium iodide staining based flow cytometry (reference value: 56.24%). The experiment is classed as functional.
Experiment [5] relates to HepG2. The experiment can be described thus: Induction of apoptosis in human HepG2 cells assessed as early apoptotic cells at 5 uM measured after 48 hrs by Annexin V-FITC/propidium iodide staining based flow cytometry (reference value: 4.03%). Type of experiment: functional. Put shortly: as §2
The subject of experiment [6] is HepG2. Briefly: Induction of apoptosis in human HepG2 cells assessed as increase in early apoptotic cells measured after 48 hrs by Annexin V-FITC/propidium iodide staining based flow cytometry. Type of experiment: functional, cell-based. To be noted: dose 1-10 µM. Put shortly: as §2
For experiment [7], the system named is HepG2. The experiment can be described thus: Induction of apoptosis in human HepG2 cells assessed as necrotic cells at 5 uM measured after 48 hrs by Annexin V-FITC/propidium iodide staining based flow cytometry (reference value: 0.22%). Type of experiment: functional. Put shortly:
as §2

Experiment [8] relates to HepG2. Briefly: Cell cycle arrest in human HepG2 cells assessed as accumulation at S phase at 10 uM measured after 48 hrs by propidium iodide staining based flow cytometry (reference value: 30.18%). Type of experiment: functional.
In experiment [9] the test system is HepG2. The experiment can be described thus: Induction of apoptosis in human HepG2 cells assessed as increase in caspase-3 activation at 1 to 10 uM measured after 48 hrs by Western blot analysis. The experiment is classed as functional, cell-based. To be noted: dose 1-10 µM. Put shortly: (§3)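 Western blots for Bcl-2, Bax, cleaved caspase-3 and cleaved PARP in HepG2 cells after 48 h treatment (1, 5, 10 μM for PARP). Lysates cleared, protein quantified by BCA, run on SDS-PAGE to PVDF, blocked in 5% BSA, primary overnight at 4 °C, DyLight 800 secondary. Infrared scanning and densitometry normalized to β-actin. Mean ± SD, n=3.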

Experiment [10] relates to HepG2. Briefly: Antiproliferative activity against human HepG2 cells assessed as combination index at 1.4 uM measured after 72 hrs in presence of 2.8 uM doxorubicin by MTT assay. Type of experiment: functional.
Experiment [11] deals with HepG2. The experiment can be described thus: Induction of apoptosis in human HepG2 cells assessed as reduction in Bcl2 expression measured after 48 hrs by Western blot analysis. The experiment is classed as functional, cell-based. The conditions noted are these: dose 1-10 µM. The procedure, abridged: as §3
In experiment [12] the test system is HepG2. Briefly: Antiproliferative activity against human HepG2 cells assessed as combination index at 0.0875 uM measured after 72 hrs in presence of 0.175 uM doxorubicin by MTT assay. Type of experiment: functional.
For experiment [13], the system named is HepG2. Briefly: Antiproliferative activity against human HepG2 cells assessed as cell viability at 0.5 uM measured after 5 days in presence of 25 uM palmitate by MTT assay relative to control. Type of experiment: functional. The conditions noted are these: HepG2, 120 h, time 5 day, read-out: Activity. The procedure, abridged:
(§4)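 HepG2 treated with 0.5 μM plus 0, 10 or 25 μM palmitate for 1, 3 and 5 days. Palmitate was complexed with 5% fatty-acid-free BSA from a 5 mM solution, then diluted in serum-free DMEM to final concentration. Viability (% control) by MTT. Mean ± SD, n=3.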

Experiment [14] deals with HepG2. Briefly: Induction of apoptosis in human HepG2 cells assessed as increase in PARP cleavage at 1 to 10 uM measured after 48 hrs by Western blot analysis. Type of experiment: functional, cell-based. To be noted: dose 1-10 µM. The procedure, abridged:
as §3

The test system of experiment [15] is HepG2. Briefly: Induction of apoptosis in human HepG2 cells assessed as late apoptotic cells at 10 uM measured after 48 hrs by Annexin V-FITC/propidium iodide staining based flow cytometry (reference value: 0.19%). Type of experiment: functional. The procedure, abridged: as §2
The subject of experiment [16] is HepG2. The experiment can be described thus: Cell cycle arrest in human HepG2 cells assessed as reduction in cyclin D1 expression measured after 48 hrs by Western blot analysis. The experiment is classed as functional, cell-based. The conditions noted are these: dose 1-10 µM. The procedure, abridged:
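HepG2 cells treated for 48 h and lysed. Lysates cleared at 12000 rpm for 15 min and protein measured by BCA. Run on SDS-PAGE, transferred to PVDF, blocked in 5% BSA, primary antibody at 4 °C overnight, then DyLight 800 secondary. Infrared imaging and densitometry against β-actin. Mean ± SD, n=3.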

The subject of experiment [17] is HepG2. The experiment can be described thus: Cell cycle arrest in human HepG2 cells assessed as accumulation at G2/M phase at 10 uM measured after 48 hrs by propidium iodide staining based flow cytometry (reference value: 13.58%). The experiment is classed as functional.
Experiment [18] deals with HepG2. The experiment can be described thus: Induction of apoptosis in human HepG2 cells assessed as viable cells at 10 uM measured after 48 hrs by Annexin V-FITC/propidium iodide staining based flow cytometry (reference value: 95.6%). Type of experiment: functional. To be noted: read-out: Activity. The procedure, abridged:
as §2

Experiment [19] concerns the target T1, Acetyl-CoA carboxylase 1. The experiment can be described thus: Inhibition of recombinant human C-terminal His-tagged ACC1 (1 to 2383 residues) expressed in baculovirus infected Sf9 insect cells at 5 uM preincubated for 15 mins followed by substrate addition and measured after 60 mins by ADP-glo luminescence assay relative to control.
Experiment [20] has as its system HepG2. The experiment can be described thus: Antiproliferative activity against human HepG2 cells assessed as cell growth inhibition at 10 uM after 72 hrs by MTT assay relative to control. To be noted: read-out: GI. Type of experiment: functional. The procedure, abridged:
(§5)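 Cells were DMEM/10% FBS cultures at 37 °C, 5% CO2, seeded at 3×10^3 per well and exposed for 72 h after 24 h attachment. Read-out was MTT with formazan in DMSO and absorbance at 550 nm, expressed as inhibition rate versus control.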

Experiment [21] has as its system HepG2. The experiment can be described thus: Antiproliferative activity against human HepG2 cells assessed as cell viability at 0.5 uM measured after 5 days by MTT assay relative to control. The experiment is classed as functional. The conditions noted are these: HepG2, 120 h, time 5 day, read-out: Activity. Put shortly: as §4
The next experiment concerns MDA-MB-231. The experiment can be described thus: Antiproliferative activity against human MDA-MB-231 cells assessed as cell growth inhibition at 10 uM after 72 hrs by MTT assay relative to control. To be noted: read-out: GI. The experiment is classed as functional. Put shortly:
as §5

Experiment [22] deals with T1, Acetyl-CoA carboxylase 1. The experiment can be described thus: Inhibition of recombinant human C-terminal His-tagged ACC1 (1 to 2383 residues) expressed in baculovirus infected Sf9 insect cells at 0.1 uM preincubated for 15 mins followed by substrate addition and measured after 60 mins by ADP-glo luminescence assay relative to control.

With `CC(C)(C)n1cc2c(n1)C(=O)CC1(CCN(C(=O)c3cc(-c4ccncc4)nc4ccccc34)CC1)O2`, the inhibition was 31.4% on Acetyl-CoA carboxylase 1 [1], “Dose-dependent effect” at Acetyl-CoA carboxylase 1 [3], 100% at Acetyl-CoA carboxylase 1 [19] and 86.2% at Acetyl-CoA carboxylase 1 [22]. Moreover, the Activity was 11.6% with HepG2 [2]; 67.68% in the experiment with HepG2 [4]; 18.9% in the experiment with HepG2 [5]; “Dose-dependent effect” with HepG2 [6]; 3.72% with HepG2 [7]; 6.48% in the experiment on HepG2 [8]. Moreover, the Activity result in the experiment on HepG2 [11] was “Dose-dependent effect”; with HepG2 [15], 45.5%; in the experiment on HepG2 [16], “Dose-dependent effect”; in the experiment with HepG2 [17] it was 4.9%. The IC50 in the experiment with A549 was found to be 550 nM. Also, the result in the experiment with HepG2 [9] and in the experiment with HepG2 [14] was Active. In addition, the values for the CI in the experiment on HepG2 [10] and with HepG2 [12] were 0.366 and 0.713, respectively. Further, the viability at 0.5 µM with HepG2 [13] is 87.1%; in the experiment with HepG2 [21] it was 33.1%. Also, the viability at 10 µM in the experiment on HepG2 [18] worked out at 12.2%. Further, the inhibition of growth at 10 µM with HepG2 [20] came to 80.1%; with MDA-MB-231 it was 72.2%.
